From ChEMBL document CHEMBL1817615, “Dimerization of piceatannol by Momordica charantia peroxidase and α-glucosidase inhibitory activity of the biotransformation products” (Bioorg Med Chem, 2011)

assay: Inhibition of yeast alpha-glucosidase using p-nitrophenyl a-D-glucopyranoside as substrate by spectrophotometry; design: species or system Saccharomyces cerevisiae
Procedure, shortened: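 Yeast enzyme at 1 U/mL with 0.01 M p-nitrophenyl α-D-glucopyranoside substrate, in 0.067 M KH₂PO₄–Na₂HPO₄ buffer, pH 6.8. Reaction run at 37 °C for 10 min and inhibition read spectrophotometrically. Method adapted with slight modification from a published procedure.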

Row | IC50 | SMILES
1 | 131 µM | CC(=O)Oc1cc([C@@H]2c3c(O)cc(O)cc3[C@H]3[C@H](c4ccc(O)c(OC(C)=O)c4)c4c(O)cc(O)cc4[C@@H]23)ccc1O
2 | 69.3 µM | CC(=O)Oc1cc([C@H]2Oc3ccc(/C=C/c4cc(O)cc(O)c4)cc3O[C@@H]2c2cc(O)cc(O)c2)ccc1O (racemic)
3 | 1.13 µM | Oc1cc(O)cc(/C=C/c2cc(O)c3c(c2)[C@H](c2cc(O)cc(O)c2)[C@@H](c2ccc(O)c(O)c2)O3)c1 (racemic)
4 | 109 µM | COc1cc([C@@H]2c3c(O)cc(O)cc3[C@H]3[C@H](c4ccc(O)c(O)c4)c4c(O)cc(O)cc4[C@@H]23)ccc1O (racemic)
5 | 3.04 µM | COc1cc([C@H]2Oc3c(O)cc(/C=C/c4cc(O)cc(O)c4)cc3[C@@H]2c2cc(O)cc(O)c2)ccc1O (relative stereo)
6 | 79.1 µM | Oc1cc(O)c2c(c1)[C@H]1[C@H](c3ccc(O)c(O)c3)c3c(O)cc(O)cc3[C@H]1[C@@H]2c1ccc(O)c(O)c1 [CARAROSINOL D]
7 | 20.6 µM | OC[C@H]1NC[C@H](O)[C@@H](O)[C@@H]1O [DUVOGLUSTAT]
8 | 70.2 µM | COc1cc(/C=C2/c3cc(O)cc(O)c3[C@H](c3ccc(O)c(OC)c3)[C@H]2c2cc(O)cc(O)c2)ccc1O [GNETULIN]
9 | 23.2 µM | Oc1cc(O)cc(/C=C/c2ccc3c(c2)O[C@H](c2cc(O)cc(O)c2)[C@@H](c2ccc(O)c(O)c2)O3)c1 [MAACKIN]
10 | 34.3 µM | Oc1cc(O)cc(/C=C/c2ccc(O)c(O)c2)c1 [PICEATANNOL]
